ChEMBL document CHEMBL4673249, “Anticancer Effects of Honokiol via Mitochondrial Dysfunction Are Strongly Enhanced by the Mitochondria-Targeting Carrier Berberine” (J Med Chem, 2020)
Active and inactive are the calls of the source. The rule behind the calls is not given here.

What was measured:
[1] = system: A549; assay: Antiproliferative activity against human A549 cells assessed as reduction in cell viability after 48 hrs by MTT assay; type: functional, cell-based; settings: A549, 48 h
How it was run: (§1)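 Cell lines grown at 37 °C in 5% CO2: A2780, A549, HL7702 and PC3 in RPMI 1640; HT29 in McCoy's 5A; HepG2 and PANC-1 in DMEM; all media with 10% FBS and penicillin/streptomycin. Cells seeded and left overnight, then exposed to compound for 48 h. MTT (5 mg/mL solution) added for 4 h at 37 °C, formazan dissolved in DMSO, absorbance read at 570 nm. IC50 taken from viability; run in triplicate.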

[2] = system: HepG2; assay: Antiproliferative activity against human HepG2 cells assessed as reduction in cell viability after 48 hrs by MTT assay; type: functional, cell-based; settings: HepG2, 48 h; how it was run: as §1
[3] = system: HT-29; assay: Antiproliferative activity against human HT29 cells assessed as reduction in cell viability after 48 hrs by MTT assay; type: functional, cell-based; settings: HT-29, 48 h; how it was run: as §1
[4] = system: PANC-1; assay: Antiproliferative activity against human PANC1 cells assessed as reduction in cell viability after 48 hrs by MTT assay; type: functional, cell-based; settings: PANC-1, 48 h; how it was run: as §1
[5] = system: PC-3; assay: Antiproliferative activity against human PC-3 cells assessed as reduction in cell viability after 48 hrs by MTT assay; type: functional, cell-based; settings: PC-3, 48 h; how it was run: as §1
[6] = system: A2780; assay: Antiproliferative activity against human A2780 cells assessed as reduction in cell viability after 48 hrs by MTT assay; type: functional, cell-based; settings: A2780, 48 h; how it was run: as §1
[7] = system: L02; assay: Antiproliferative activity against human L02 cells assessed as reduction in cell viability after 48 hrs by MTT assay; type: cell-based; settings: L02, 48 h; how it was run: as §1
[8] = system: HepG2; assay: Induction of morphological changes in human HepG2 cells assessed as accumulation of cytoplasmic vacuoles at 4 uM after 24 hrs by optical microscopic method; type: functional, cell-based
How it was run: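 Cells grown at 37 °C, 5% CO2 in media with 10% FBS and penicillin/streptomycin, then treated with compound. Cytoplasmic vacuoles judged by optical microscopy. Time course at 4 μM, or 10 h exposure across increasing concentrations.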

[9] = system: HepG2; assay: Synergistic antiproliferative activity against human HepG2 cells assessed as combination index at 20 to 80 uM after 48 hrs in presence of 10 to 40 uM HN by MTT assay; type: functional; settings: dose 20-80 µM
[10] = system: HepG2; assay: Induction of morphological changes in human HepG2 cells assessed as accumulation of cytoplasmic vacuoles at 40 uM after 24 hrs by optical microscopic method; type: functional, cell-based
[11] = system: HepG2; assay: Synergistic antiproliferative activity against human HepG2 cells assessed as combination index after 48 hrs in presence BBR by MTT assay; type: functional
[12] = system: HepG2; assay: Synergistic antiproliferative activity against human HepG2 cells assessed as combination index after 48 hrs in presence HN by MTT assay; type: functional
[13] = system: HepG2; assay: Induction of morphological changes in human HepG2 cells assessed as accumulation of cytoplasmic vacuoles >30 uM after 24 hrs by optical microscopic method; type: functional, cell-based; settings: dose microM >30, time 24.0 hrs
[14] = Drug uptake in human HepG2 cells mitochondria at 5 uM after 12 hrs by HPLC analysis; type: ADME; settings: hepg2, 12 h
How it was run: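 HepG2 cells given 5 μM for 12 h, then homogenized in mitochondrial extraction reagent. Spun at 600 g, 4 °C, 10 min; supernatant spun again at 11000 g, 4 °C, 10 min, and the pellet taken as mitochondria. Drug content by HPLC on a C18 column with methanol–0.1% acetic acid (80:20), detection at 265 nm. Run thrice.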

SMILES | IC50 [1] | IC50 [2] | IC50 [3] | IC50 [4] | IC50 [5] | IC50 [6] | Drug uptake [14] | IC50 [7] | Activity [8] | CI [9] | Activity [10] | CI [11] | CI [12] | Activity [13]
C=CCc1ccc(OC)c(-c2ccc(O)c(CC=C)c2)c1 | > 30 µM | 29.7 µM | 35.4 µM | 16.4 µM | 24.8 µM | 24.7 µM | – | 35.3 µM | – | – | – | – | – | –
C=CCc1ccc(OCCCCCCCCc2c3[n+](cc4c(OC)c(OC)ccc24)CCc2cc4c(cc2-3)OCO4)c(-c2ccc(O)c(CC=C)c2)c1 | 2.09 µM | 1.27 µM | 2.54 µM | 2.48 µM | 2 µM | 1.97 µM | – | 5.77 µM | Active | – | – | – | – | –
COc1ccc2cc3[n+](cc2c1OC)CCc1cc2c(cc1-3)OCO2.[Cl-] [BERBERINE CHLORIDE] | > 50 µM | > 50 µM | > 50 µM | > 50 µM | 31.7 µM | > 50 µM | – | > 50 µM | – | >1 | inactive | – | – | –
C=CCc1ccc(OCCC)c(-c2ccc(O)c(CC=C)c2)c1 | 14.7 µM | 15.5 µM | 26.4 µM | 15.9 µM | 17 µM | 14.7 µM | – | 22.4 µM | – | – | – | – | – | –
C=CCc1ccc(O)c(-c2ccc(OCCC)c(CC=C)c2)c1 | 21 µM | 19.1 µM | 26.5 µM | 17.8 µM | 21.1 µM | 14.7 µM | – | 27.8 µM | – | – | – | – | – | –
C=CCc1ccc(O)c(-c2ccc(OCCCc3c4[n+](cc5c(OC)c(OC)ccc35)CCc3cc5c(cc3-4)OCO5)c(CC=C)c2)c1 | 3.25 µM | 2.19 µM | > 5 µM | 6.02 µM | 1.17 µM | 1.56 µM | – | 3.56 µM | Active | – | – | – | – | –
C=CCc1ccc(OCCCc2c3[n+](cc4c(OC)c(OC)ccc24)CCc2cc4c(cc2-3)OCO4)c(-c2ccc(O)c(CC=C)c2)c1 | > 5 µM | 3.71 µM | > 5 µM | > 5 µM | 2.26 µM | 3.03 µM | – | 5.21 µM | Active | – | – | – | – | –

Continued by falling IC50 [2], values first:

IC50 [1] | IC50 [2] | IC50 [3] | IC50 [4] | IC50 [5] | IC50 [6] | Drug uptake [14] | SMILES | IC50 [7] | Activity [8] | CI [9] | Activity [10] | CI [11] | CI [12] | Activity [13]
– | 29.3 µM | – | – | – | – | – | CCCCCc1c2[n+](cc3c(OC)c(OC)ccc13)CCc1cc3c(cc1-2)OCO3.[I-] | – | – | – | Active | – | 0.79 | –
38 µM | 23.9 µM | 31.6 µM | 31.2 µM | 29 µM | 31.6 µM | 17.8 µM | C=CCc1ccc(O)c(-c2ccc(O)c(CC=C)c2)c1 [HONOKIOL] | 25.5 µM | – | – | – | – | – | Active
– | 19.2 µM | – | – | – | – | – | C=CCc1ccc(O)c(-c2ccc(OCCCCC)c(CC=C)c2)c1 | – | – | – | – | 0.79 | – | –
22 µM | 17.5 µM | 21.1 µM | 16.7 µM | 17.9 µM | 14.7 µM | – | C=CCc1ccc(O)c(-c2ccc(OC)c(CC=C)c2)c1 [METHYLHONOKIOL] | 23.9 µM | – | – | – | – | – | –
2.9 µM | 2.32 µM | > 5 µM | 3.24 µM | 1.59 µM | 1.59 µM | – | C=CCc1ccc(OCCCCCc2c3[n+](cc4c(OC)c(OC)ccc24)CCc2cc4c(cc2-3)OCO4)c(-c2ccc(O)c(CC=C)c2)c1 | 3.04 µM | Active | – | – | – | – | –
1.33 µM | 1.05 µM | 1.64 µM | 1.73 µM | 0.99 µM | 1.17 µM | – | C=CCc1ccc(OC)c(-c2ccc(OCCCCCc3c4[n+](cc5c(OC)c(OC)ccc35)CCc3cc5c(cc3-4)OCO5)c(CC=C)c2)c1 | 3.43 µM | Active | – | – | – | – | –
1.71 µM | 1.04 µM | 1.56 µM | 2.96 µM | 1.12 µM | 1.36 µM | – | C=CCc1ccc(OCCCCCc2c3[n+](cc4c(OC)c(OC)ccc24)CCc2cc4c(cc2-3)OCO4)c(-c2ccc(OC)c(CC=C)c2)c1 | 2.97 µM | Active | – | – | – | – | –
1.25 µM | 0.95 µM | 1.95 µM | 1.69 µM | 1.22 µM | 1.41 µM | – | C=CCc1ccc(OCCC)c(-c2ccc(OCCCCCc3c4[n+](cc5c(OC)c(OC)ccc35)CCc3cc5c(cc3-4)OCO5)c(CC=C)c2)c1 | 3.05 µM | Active | – | – | – | – | –
1.66 µM | 0.92 µM | 2.39 µM | 2.56 µM | 1.43 µM | 1.68 µM | – | C=CCc1ccc(OCCCCCc2c3[n+](cc4c(OC)c(OC)ccc24)CCc2cc4c(cc2-3)OCO4)c(-c2ccc(OCCC)c(CC=C)c2)c1 | 3.62 µM | Active | – | – | – | – | –
1.84 µM | 0.77 µM | 2.89 µM | 2.09 µM | 1.74 µM | 1.52 µM | – | C=CCc1ccc(O)c(-c2ccc(OCCCCCCCCc3c4[n+](cc5c(OC)c(OC)ccc35)CCc3cc5c(cc3-4)OCO5)c(CC=C)c2)c1 | 4.82 µM | Active | – | – | – | – | –
3.08 µM | 0.67 µM | 5.92 µM | 1.73 µM | 0.93 µM | 0.71 µM | – | COc1cccc2c1C(=O)c1c(O)c3c(c(O)c1C2=O)C[C@@](O)(C(=O)CO)C[C@@H]3O[C@H]1C[C@H](N)[C@H](O)[C@H](C)O1 [DOXORUBICIN] | 2.24 µM | – | – | – | – | – | –
